Compound activity deposited in PubChem by several laboratories.
KCNQ1 pot: human KCNQ1 channel potentiation or activation; CHO-K1 KCNQ1, thallium flux FluxOR fluorescence; hits give high values; B-score at 10 µM; actives 0.35% (n = 310,000); AID 2648;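 active means fluorescence ratio B-score, a plate-corrected score, at least three library SD, with initial intensity B-score within 5 SD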
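Medium – assay buffer, equal DMSO in all wells · Material – CHO-K1 cell line with stable KCNQ1 potassium channel expression · Signal – kinetic FluxOR thallium fluorescence, 10-s 1-Hz baseline, 110-s post-stimulus read · Compound – single concentration per compound, DMSO matched to controls · Schedule – 37 °C overnight plating, 90-min dark dye load, 20-min compound pretreatment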
KCNK9 block: blocks the human KCNK9 two-pore domain potassium channel | HEK293 KCNK9, FluxOR thallium flux fluorescence; hits give low values | B-score at 10 µM | actives 1.2% (n = 310,000) | Q9NPC2;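 active means ratio B-score over 3 SD below the library mean, with starting fluorescence within 5 SD of its mean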;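 further: negative B-score means less thallium flux so channel inhibition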
Target sequence (Q9NPC2 whole entry, looked up, the tested form may be a part): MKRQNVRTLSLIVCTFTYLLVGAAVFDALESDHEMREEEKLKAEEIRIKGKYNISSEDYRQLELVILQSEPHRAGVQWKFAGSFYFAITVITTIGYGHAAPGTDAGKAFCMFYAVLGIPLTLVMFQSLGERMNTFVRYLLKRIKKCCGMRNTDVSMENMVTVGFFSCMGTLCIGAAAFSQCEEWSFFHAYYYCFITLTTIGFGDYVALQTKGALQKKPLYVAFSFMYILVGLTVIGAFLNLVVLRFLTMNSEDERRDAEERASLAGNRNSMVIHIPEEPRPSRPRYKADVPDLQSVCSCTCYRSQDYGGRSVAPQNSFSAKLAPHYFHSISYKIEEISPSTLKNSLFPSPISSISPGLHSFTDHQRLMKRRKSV
hERG protect: hERG (human) protection from proarrhythmic block. Q12809. CHO-hERG, FluxOR thallium flux, dofetilide IC70 present. activation (rescue from dofetilide block), less the hit threshold, % at 10 µM. actives 0.51% (n = 310,000);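 active means activation above the mean of controls blocked by dofetilide plus 5 SD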;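 further: thallium influx through hERG after potassium depolarization seen as dye fluorescence rise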
KCNK3 block: human KCNK3 channel inhibition, primary screen; AID 602410; actives 0.84% (n = 340,000); CHO-KCNK3 thallium flux, FluxOR fluorescence; hits give low values; B-score at 10 µM; O14649;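 active means B-score under library mean minus 4 SD, starting fluorescence ratio at most library mean plus 5 SD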;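 further: more negative B-score means stronger inhibition of thallium flux through KCNK3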
Target sequence (O14649 whole entry, looked up): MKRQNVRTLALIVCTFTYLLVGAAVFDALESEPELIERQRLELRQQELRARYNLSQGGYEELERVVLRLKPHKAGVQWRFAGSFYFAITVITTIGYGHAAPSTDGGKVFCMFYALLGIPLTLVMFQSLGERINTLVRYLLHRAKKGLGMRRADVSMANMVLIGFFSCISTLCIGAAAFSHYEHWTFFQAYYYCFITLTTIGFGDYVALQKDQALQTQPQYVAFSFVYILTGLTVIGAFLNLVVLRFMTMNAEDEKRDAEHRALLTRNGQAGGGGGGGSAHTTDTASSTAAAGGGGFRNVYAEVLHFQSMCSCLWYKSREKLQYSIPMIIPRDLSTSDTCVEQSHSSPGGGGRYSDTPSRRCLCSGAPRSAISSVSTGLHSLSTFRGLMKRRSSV
KCNQ1 inh: human KCNQ1 channel inhibition. P51787. CHO-K1 KCNQ1, FluxOR thallium flux fluorescence; hits give high values. B-score at 10 µM. actives 1.3% (n = 310,000). AID 2642;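 active means compounds whose thallium flux B-score, printed positive for inhibition, exceeds three library SD while starting fluorescence stays within three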;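 further: channel opened by potassium depolarization with thallium stimulus after 20 min compound exposure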
KCC2 mod: modulators of human KCC2 chloride dependent transport; AID 1456; B-score of Tl+ flux slope (higher = more flux/activation; lower = inhibition) at 10 µM; actives 2.2% (n = 190,000); KCC2 cells, thallium flux FluoZin-2 fluorescence; Q9H2X9;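 active means thallium flux slope and its plate-corrected score both differing from the plate sample mean at a set confidence after two filtering rounds, in either direction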;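 further: slope of fluorescence scaled to starting intensity during 10 to 20 s after thallium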
KCC2 sec1: confirmation of human KCC2 transport modulators; AID 1713; actives 15% (n = 3,700); shares compounds with KCC2 mod; normalised thallium flux (F/F0 slope) at 10 µM; HEK293-KCC2, thallium flux, FluoZin2 fluorescence; hits give high values;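 active means thallium flux slope above the same plate's solvent-only control mean plus 3 SD; inconclusive means the two replicate wells disagree; inactive means no significant difference from solvent-only control wells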
KCC2 bumet counter: thallium flux despite bumetanide block in KCC2 cells, secondary assay 3; shares compounds with KCC2 mod; HEK293-KCC2 + bumetanide/ouabain, thallium flux FluoZin2; hits give high values; normalized thallium flux at 10 µM; actives 49% (n = 3,700); AID 1714;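 active means thallium entry rate above the same plate's blocked-transporter control wells by more than 3 SD; inconclusive means the two repeat wells disagree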;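 further: raw slope of fluorescence over initial fluorescence between 10 and 20 s after thallium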
KCC2 sec2: KCC2 (human) modulation, second secondary assay. HEK293-KCC2, thallium flux FluoZin2 fluorescence; actives lie on both sides; F/F0 rise rate, 10–20 s post-thallium. actives 23% (n = 3,700). AID 1715. shares compounds with KCC2 mod. normalized thallium flux at 10 µM;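 active means thallium flux slope more than 3 SD above or below the plate's solvent-only control mean, mostly below; inconclusive means the two repeat wells disagreed; inactive means no significant shift from solvent-only controls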;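 further: raw slope with 0.1% DMSO as baseline and bumetanide as block control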
HEK counter1: parental HEK flux effect, counter-screen. thallium flux rate (normalised fluorescence) at 10 µM. HEK293 parental cells, thallium flux FluoZin2, ouabain; baseline-ratio fluorescence slope, 10–20 s after thallium. actives 46% (n = 3,700). shares compounds with KCC2 mod;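 active means thallium flux rate significantly above the same plate's solvent-only control wells, beyond their mean plus 3 SD; inconclusive means the two replicate wells gave conflicting results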
KCC2 ouabain: modulates human KCC2 on retest with ouabain | actives 48% (n = 3,700) | shares compounds with KCC2 mod | AID 1717 | raw Tl+ flux slope (below DMSO = inhibition, above = activation) at 10 µM | HEK293-KCC2, thallium flux FluoZin2 fluorescence; bidirectional: low = inhibitor, high = activator;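 active means thallium flux slope beyond 3 SD from same-plate DMSO control mean in most replicates, usually higher, sometimes lower; inconclusive means repeat tests gave conflicting results; inactive means no significant difference from controls in most replicates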;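 further: slope of initial-normalized fluorescence between seconds 10 and 20 after thallium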
HEK counter2: acts in parental HEK cells, second KCC2 counter-screen; HEK293 parental, thallium flux FluoZin-2 fluorescence slope; actives 33% (n = 3,700); thallium flux slope at 10 µM; shares compounds with KCC2 mod;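 active means thallium flux slope above the same plate's solvent-control mean plus 3 SD in both duplicate wells; inconclusive means duplicate wells that disagreed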;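 further: run without ouabain in cells lacking the KCC2 cotransporter; slope of fluorescence scaled to its starting value between 10 and 20 s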
* marks the source's active call; other numbers are inactive results; i = inactive; ? = inconclusive; . = no result given. This is a sample that favours compounds with a hit; in the whole collection about 4.1% have one here.

SMILES | KCNQ1 pot | KCNK9 block | hERG protect | KCNK3 block | KCNQ1 inh | KCC2 mod | KCC2 sec1 | KCC2 bumet counter | KCC2 sec2 | HEK counter1 | KCC2 ouabain | HEK counter2
CC(=O)c1nc2ccccc2n1S(=O)(=O)c1ccc(C)cc1 | i | i | -8.4 | i | i | 5.6* | 0.0113 | ? | 0.0291 | 0.0076 | 0.0181 | 0.00998
O/N=C(\Cn1ccnc1)c1ccccc1 | . | . | . | i | . | . | . | . | . | . | . | .
COc1ccc(/C=C/C(=O)NC(=S)NNC(=O)c2cccs2)cc1 | i | i | 16.1* | i | i | 11.5* | 0.00793 | 0.0234* | 0.0377 | 0.022* | 0.0365* | 0.0215*
COc1ccccc1-n1c(SC)nc2c(sc(=S)n2-c2ccccc2)c1=O | i | i | -9.3 | i | i | . | . | . | . | . | . | .
Cc1ccc(-c2nc(=S)c3c(n2Cc2ccco2)CC(C)(C)OC3)cc1 | 12* | i | -7.8 | i | i | . | 0.0174* | 0.025* | 0.033 | 0.0114* | 0.0282 | 0.0119*
Cc1ccc(-c2nn(Cc3ccccc3)cc2/C=C/C(=O)O)cc1 | i | i | -7.0 | i | i | -4.47* | 0.00954 | 0.00626 | 0.0249* | 0.00819 | 0.0133* | 0.0116
CCCn1nnc(NC(=S)NC(=O)c2ccc(-c3ccc(Br)cc3)o2)n1 | i | i | -6.6 | i | i | 18.7* | ? | 0.0152* | 0.0284 | 0.0149* | 0.057* | 0.0106
C/C(=N\N1CCN(C2c3ccccc3-c3ccccc32)CC1)c1cccnc1 | i | i | -6.3 | i | i | -0.0106 | . | . | . | . | . | .
O=C(Cn1nnc2c(cnn2-c2ccccc2)c1=O)N1CCN(c2ccccc2F)CC1 | i | i | -3.3 | i | i | -5.48* | 0.00576 | ? | 0.0205* | 0.00681 | 0.0143* | 0.00916
Cc1cccc(-c2nc(=S)c3c(n2Cc2ccco2)CCCC3)c1 | i | i | -10.2 | i | i | 20.9* | 0.0064 | 0.0207* | 0.0322 | 0.0175* | 0.0316* | 0.0154*
O=C(CSc1nnc(NC(=O)c2ccccc2)s1)NC1CCCC1 | i | i | -7.7 | i | i | . | . | . | . | . | . | .
CC(C)CNC(=O)c1ccc(COc2ccc(Cl)cc2Cl)o1 | i | i | -11.8 | i | i | -4.03* | 0.00536 | 0.00494 | 0.0233* | 0.00617 | 0.0134* | 0.00913
COc1cc(C(=O)NC(C)Cc2ccccn2)ccc1OC1CCN(C(C)=O)CC1 (configuration not stated) | i | i | -11.5 | i | i | . | . | . | . | . | . | .
Cc1cc(C)cc(-n2c(C)cc(/C=C3\C(=N)N4N=C(CC(C)C)SC4=NC3=O)c2C)c1 | i | i | -3.9 | i | i | 0.929 | . | . | . | . | . | .
CC1CCN(C(=O)COC(=O)/C=C/c2ccco2)CC1 | . | . | . | i | . | . | . | . | . | . | . | .
COc1ccc(F)cc1S(=O)(=O)NCC(c1ccco1)N1CCc2ccccc2C1 (configuration not stated) | i | i | -22.4 | i | i | . | . | . | . | . | . | .
CC(NC(=O)c1ccco1)C(=O)OCc1cccc(Cl)c1 (configuration not stated) | i | i | -11.6 | i | i | 6.15* | 0.0099 | 0.00568 | 0.0348 | 0.00641 | 0.0196 | 0.0103
O=C(NCCc1ccccc1)C(=O)NCC1CCCO1 (configuration not stated) | i | i | -0.4 | i | i | . | 0.011 | 0.0082* | 0.0358 | 0.00803 | 0.0225 | 0.0119*
COc1ccc(CNC(=O)c2csc(Cc3ccccc3)n2)cc1 | i | i | -8.6 | i | i | . | . | . | . | . | . | .
C/C(=N\NC(=S)NCc1ccccc1)c1cccc(Br)c1 | i | i | 1.0 | i | i | 4.83* | 0.0164 | 0.0165* | 0.029 | 0.00835 | 0.0176 | 0.0112
S=C1CSc2ccccc2N1 | i | i | -3.9 | i | i | 8.6* | 0.00664 | 0.0163* | 0.0333 | 0.0143* | ? | 0.0143*
CN(C)CCCNc1ccc(S(N)(=O)=O)cc1[N+](=O)[O-] | i | i | -7.7 | i | i | 2.81* | 0.01 | 0.00577 | 0.0332 | 0.00881 | 0.0199 | 0.0112
COc1ccc(C(C)(C)C)cc1NC(=O)CN1C(=O)C(=O)N(Cc2ccco2)C1=O | . | . | . | i | . | . | . | . | . | . | . | .
COc1ccc(Cc2nnc(NC(=O)C3CC(=O)N(c4ccccc4)C3)s2)cc1OC (configuration not stated) | i | i | -9.3 | i | i | . | . | . | . | . | . | .
CN(C)c1ccc(NC(=O)c2sc(SCC(=O)Nc3nccs3)nc2N)cc1 | i | i | -5.0 | i | i | 14* | 0.00607 | 0.0133* | 0.0343 | 0.0117* | ? | 0.0145*
CC1=NN(C(=O)c2ccc(Cl)cc2)C(O)(c2ccccc2)C1 (configuration not stated) | i | i | 1.0 | i | i | . | . | . | . | . | . | .
CNC(=S)N(CCc1c(C)[nH]c2ccc(F)cc12)Cc1ccco1 | i | i | -7.9 | i | i | . | . | . | . | . | . | .
Cc1ccc(C)c(C(=O)NC(C)CCc2ccccc2)c1 (configuration not stated) | i | i | -6.1 | i | i | -3.49* | 0.00748 | 0.00437 | 0.0253* | 0.00744 | ? | 0.01
Cc1cc(Cl)ccc1Oc1ccccc1C(=O)CC#N | i | i | -6.7 | i | i | -5.51* | 0.00641 | 0.00481 | ? | 0.00648 | ? | 0.00929
COc1ccccc1OCC(=O)N1CCN(C(=O)c2ccco2)CC1 | i | i | 0.9 | i | i | . | . | . | . | . | . | .
